Reference: ChEMBL document CHEMBL1255567, “Design, synthesis, and structure-activity relationships of novel bicyclic azole-amines as negative allosteric modulators of metabotropic glutamate receptor 5” (J Med Chem, 2010)
pIC50, pKi: −log10 of the molar value. Each block holds one compound with its values, some of them ahead of it. The source made the active and inactive calls. The calls are words filed in the database; no cut-off is given here.

Tests used:
[1] = biological target: T1, Metabotropic glutamate receptor 5 (Homo sapiens, UniProt P41594); experiment: Modulation of human recombinant mGluR5 expressed in CHO cells assessed as inhibition of glutamate-induced response at 10 uM; assay type: cell-based
Target sequence in this assay (P41594 21-1212 limits assumed): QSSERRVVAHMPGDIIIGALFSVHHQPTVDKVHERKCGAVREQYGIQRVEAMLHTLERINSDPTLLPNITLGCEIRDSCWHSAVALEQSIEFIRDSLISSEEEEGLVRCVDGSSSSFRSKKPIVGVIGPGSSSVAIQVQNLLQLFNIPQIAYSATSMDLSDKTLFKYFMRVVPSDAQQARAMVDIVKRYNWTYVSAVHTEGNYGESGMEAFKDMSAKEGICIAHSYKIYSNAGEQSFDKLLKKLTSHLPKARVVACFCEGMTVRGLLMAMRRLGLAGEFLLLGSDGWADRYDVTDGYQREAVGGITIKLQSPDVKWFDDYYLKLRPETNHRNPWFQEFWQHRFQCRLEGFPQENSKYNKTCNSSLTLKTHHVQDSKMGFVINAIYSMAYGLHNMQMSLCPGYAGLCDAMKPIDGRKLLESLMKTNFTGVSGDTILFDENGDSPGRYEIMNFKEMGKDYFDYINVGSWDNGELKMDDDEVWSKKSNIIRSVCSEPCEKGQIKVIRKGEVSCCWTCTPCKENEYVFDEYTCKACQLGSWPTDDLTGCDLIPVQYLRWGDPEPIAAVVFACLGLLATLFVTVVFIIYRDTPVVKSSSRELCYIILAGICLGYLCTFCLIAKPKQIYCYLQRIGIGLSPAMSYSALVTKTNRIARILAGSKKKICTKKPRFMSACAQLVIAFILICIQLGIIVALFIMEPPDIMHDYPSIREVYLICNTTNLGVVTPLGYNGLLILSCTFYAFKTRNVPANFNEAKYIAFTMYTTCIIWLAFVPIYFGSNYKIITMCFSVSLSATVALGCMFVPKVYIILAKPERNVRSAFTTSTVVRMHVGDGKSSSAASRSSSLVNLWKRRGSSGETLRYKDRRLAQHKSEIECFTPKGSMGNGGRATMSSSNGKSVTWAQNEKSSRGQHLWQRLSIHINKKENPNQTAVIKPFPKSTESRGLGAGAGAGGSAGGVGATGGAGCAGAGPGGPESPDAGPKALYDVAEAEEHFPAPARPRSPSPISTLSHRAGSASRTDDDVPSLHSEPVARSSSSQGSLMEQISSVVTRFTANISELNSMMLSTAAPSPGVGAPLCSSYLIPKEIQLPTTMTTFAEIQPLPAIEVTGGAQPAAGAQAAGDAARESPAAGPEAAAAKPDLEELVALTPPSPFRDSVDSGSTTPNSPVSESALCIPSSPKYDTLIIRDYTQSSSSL

[2] = biological target: T1, Metabotropic glutamate receptor 5; experiment: Modulation of human recombinant mGluR5 expressed in CHO cells assessed as inhibition of glutamate-induced response; assay type: cell-based
Method in brief: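 Aequorin cell line with doxycycline-inducible human mGluR5, induced 18 h (600 ng/mL). Cells loaded with coelenterazine-h ≥4 h at room temperature, preincubated with compound ≥3 min, then challenged with glutamate at EC80. Luminescence read on FDSS 6000, normalized to digitonin or 20 μM ATP wells. IC50 from sigmoidal fit; mean of two determinations.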
Target sequence in this assay (P41594 whole entry): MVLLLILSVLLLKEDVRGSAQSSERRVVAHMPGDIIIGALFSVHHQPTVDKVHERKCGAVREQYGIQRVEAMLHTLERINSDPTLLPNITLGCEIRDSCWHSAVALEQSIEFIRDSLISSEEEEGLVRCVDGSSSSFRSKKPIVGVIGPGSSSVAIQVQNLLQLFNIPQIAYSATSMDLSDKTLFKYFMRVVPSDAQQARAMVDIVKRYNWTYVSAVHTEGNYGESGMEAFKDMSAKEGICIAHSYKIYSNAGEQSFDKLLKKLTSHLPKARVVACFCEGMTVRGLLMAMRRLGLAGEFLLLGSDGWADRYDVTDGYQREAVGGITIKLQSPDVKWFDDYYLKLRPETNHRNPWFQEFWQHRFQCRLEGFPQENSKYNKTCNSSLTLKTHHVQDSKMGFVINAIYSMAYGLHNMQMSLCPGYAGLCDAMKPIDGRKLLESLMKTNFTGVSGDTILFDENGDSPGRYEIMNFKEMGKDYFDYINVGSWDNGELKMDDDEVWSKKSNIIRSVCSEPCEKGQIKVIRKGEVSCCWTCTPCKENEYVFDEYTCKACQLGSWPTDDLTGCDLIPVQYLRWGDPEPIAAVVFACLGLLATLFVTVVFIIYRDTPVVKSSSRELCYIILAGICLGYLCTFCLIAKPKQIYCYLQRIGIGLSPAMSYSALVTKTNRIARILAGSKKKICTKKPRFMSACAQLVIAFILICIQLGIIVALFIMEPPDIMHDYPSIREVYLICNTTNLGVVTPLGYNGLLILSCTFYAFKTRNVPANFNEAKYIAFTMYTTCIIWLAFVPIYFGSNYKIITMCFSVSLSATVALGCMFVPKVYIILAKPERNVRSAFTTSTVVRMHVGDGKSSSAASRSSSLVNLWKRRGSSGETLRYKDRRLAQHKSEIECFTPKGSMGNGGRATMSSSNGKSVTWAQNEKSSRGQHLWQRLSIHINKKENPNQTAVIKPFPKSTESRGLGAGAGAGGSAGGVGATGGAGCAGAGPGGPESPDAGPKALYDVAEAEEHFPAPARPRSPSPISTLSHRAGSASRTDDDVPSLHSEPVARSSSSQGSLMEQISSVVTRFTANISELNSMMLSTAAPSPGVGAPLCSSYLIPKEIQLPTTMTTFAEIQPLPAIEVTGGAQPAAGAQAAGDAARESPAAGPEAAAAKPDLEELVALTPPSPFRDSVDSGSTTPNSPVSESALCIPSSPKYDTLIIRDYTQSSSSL

[3] = biological target: Metabotropic glutamate receptor 5 (Rattus norvegicus, UniProt P31424); experiment: Displacement of [3H]-MPEP from mGluR5 in rat cortical membranes; assay type: cell membranes, Membrane
Method in brief: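 Competition binding against [3H]-MPEP on rat cortical membranes, run in duplicate. Nonspecific binding defined with a 200-fold excess of reference modulator. Incubated 120 min at 4 °C in 0.1 mL, filtered on PEI-presoaked GF-C filters, washed with cold 50 mM Tris-HCl pH 7.4, scintillation counted. Ki reported as mean of two determinations; MPEP used as control.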

Rattus norvegicus [4] = experiment: Ex vivo receptor occupancy of mGluR5 receptor in Sprague-Dawley rat brain at 3 mg/kg, ip after 60 mins; assay type: functional; details: route intraperitoneal
Method in brief: (§1)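 Male Sprague-Dawley rats (n = 4) dosed 3 mg/kg ip in 45% HPβCD. At set times postdose, iv tail-vein 3H-mPEPy tracer; decapitated 2 min later. Striatum and cerebellum sections imaged 12 h on β-imager. %RO derived from striatum:cerebellum signal ratio relative to vehicle animals; mean ± SEM.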

Brain = experiment: Drug level in Sprague-Dawley rat brain at 3 mg/kg, ip; assay type: ADME, organism-based; parameters: dose 3 mg/kg, route intraperitoneal; details: in vivo, read-out: Drug uptake
Method in brief: (§2)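 Male Sprague-Dawley rats (200-250 g, n = 4) given 3 mg/kg ip in 45% HPβCD. Trunk blood and brain taken at sacrifice. Brain homogenized at 40 mg/mL in 95:5 water:acetonitrile with 0.1% formic acid. Plasma or homogenate precipitated with acetonitrile, dried, reconstituted and measured by LC/MS/MS.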

Rattus norvegicus [5] = experiment: Ex vivo receptor occupancy of mGluR5 receptor in po dosed Sprague-Dawley rat brain after 60 mins; assay type: functional; details: 1 h
Method in brief: (§3)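 Male Sprague-Dawley rats (200-250 g, n = 4) dosed ip or po at 0.3, 1, 3, 10, 30 mg/kg in 45% HPβCD. After 60 min, iv 3H-mPEPy tracer; killed 2 min later. Striatal versus cerebellar radioactivity on β-imager gives %RO against vehicle. Dose-occupancy curves fitted.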

Rhesus monkey = experiment: Cmax in rhesus monkey at 1 mg/kg, iv; assay type: ADME, organism-based, Macaca mulatta; parameters: dose 1 mg/kg, route intravenous; details: in vivo
Method in brief: (§4)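 Male Rhesus monkeys, 3 per cohort; 1 mg/kg iv or oral gavage. Vehicle 40% hydroxypropyl-βCD:50 mM potassium phosphate pH 6.0 (50:50), 0.5 mg/mL nominal, filtered. Femoral vein blood predose and 5 min to 24 h. K3EDTA plasma, protein precipitation with internal standard, LC/MS/MS (LLOQ 2.5 ng/mL). Noncompartmental PK parameters.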

[6] = Cmax in Sprague-Dawley rat at 10 mg/kg, po; assay type: ADME, organism-based; parameters: dose 10 mg/kg, route oral; details: in vivo
Method in brief: (§5)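 Male Sprague-Dawley rats, 3 per cohort; 2 mg/kg iv or 2 and 10 mg/kg oral gavage. Vehicle 40% hydroxypropyl-βCD:50 mM potassium phosphate pH 6.0 (50:50), 0.5 mg/mL nominal, filtered. Jugular-cannula blood predose and 5 min to 24 h. K2-EDTA plasma, methanol precipitation with internal standard, LC/MS/MS (LLOQ 2.5 ng/mL). Noncompartmental analysis.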

[7] = Cmax in Sprague-Dawley rat at 2 mg/kg, iv; assay type: ADME, organism-based; parameters: dose 2 mg/kg, route intravenous; details: in vivo; method in brief: as §5
Rattus norvegicus [8] = experiment: Ex vivo receptor occupancy of mGluR5 receptor in ip dosed Sprague-Dawley rat brain after 60 mins; assay type: functional; details: 1 h; method in brief: as §3
[9] = Clearance in Sprague-Dawley rat at 2 mg/kg, iv; assay type: ADME, organism-based; parameters: dose 2 mg/kg, route intravenous; details: in vivo; method in brief: as §5
[10] = biological target: Kappa-type opioid receptor (Homo sapiens) (UniProt P41145); experiment: Inhibition of kappa opioid receptor at 10 uM
Rattus norvegicus [11] = experiment: Ex vivo receptor occupancy of mGluR5 receptor in Sprague-Dawley rat brain at 3 mg/kg, ip after 30 mins; assay type: functional; details: route intraperitoneal; method in brief: as §1
[12] = Half life in rhesus monkey at 1 mg/kg, iv; assay type: ADME, organism-based, Macaca mulatta; parameters: dose 1 mg/kg, route intravenous; details: in vivo; method in brief: as §4
[13] = Oral bioavailability in Sprague-Dawley rat at 2 mg/kg; assay type: ADME, organism-based; details: in vivo; method in brief: as §5
[14] = AUC (0 to t) in Sprague-Dawley rat at 10 mg/kg, po; assay type: ADME, organism-based; parameters: dose 10 mg/kg, route oral; details: plasma; method in brief: as §5
[15] = AUC (0 to t) in Sprague-Dawley rat at 2 mg/kg, po; assay type: ADME, organism-based; parameters: dose 2 mg/kg, route oral; details: plasma; method in brief: as §5
Rattus norvegicus [16] = experiment: (§6) Half life in Sprague-Dawley rat at 2 mg/kg, iv; assay type: ADME, organism-based; parameters: dose 2 mg/kg, route intravenous; details: in vivo; method in brief: as §5
[17] = as §6; assay type: ADME, organism-based; parameters: dose 2 mg/kg, route intravenous; details: Sprague-Dawley, in vivo; method in brief: as §5
[18] = Volume of distribution in Sprague-Dawley rat at 2 mg/kg, iv; assay type: ADME, organism-based; parameters: dose 2 mg/kg, route intravenous; details: in vivo; method in brief: as §5
[19] = Cmax in Sprague-Dawley rat at 2 mg/kg, po; assay type: ADME, organism-based; parameters: dose 2 mg/kg, route oral; details: in vivo; method in brief: as §5
[20] = AUC (0 to t) in rhesus monkey at 1 mg/kg, po; assay type: ADME, organism-based, Macaca mulatta; parameters: dose 1 mg/kg, route oral; details: plasma; method in brief: as §4
[21] = Clearance in rhesus monkey at 1 mg/kg, iv; assay type: ADME, organism-based, Macaca mulatta; parameters: dose 1 mg/kg, route intravenous; details: in vivo; method in brief: as §4
[22] = Half life in rhesus monkey at 1 mg/kg, po; assay type: ADME, organism-based, Macaca mulatta; parameters: dose 1 mg/kg, route oral; details: in vivo; method in brief: as §4
Rattus norvegicus [23] = experiment: Ex vivo receptor occupancy of mGluR5 receptor in Sprague-Dawley rat brain at 3 mg/kg, ip after 2 hrs; assay type: functional; details: route intraperitoneal; method in brief: as §1
[24] = Cmax in rhesus monkey at 1 mg/kg, po; assay type: ADME, organism-based, Macaca mulatta; parameters: dose 1 mg/kg, route oral; details: in vivo; method in brief: as §4
Plasma = experiment: Drug level in Sprague-Dawley rat plasma at 3 mg/kg, ip; assay type: ADME, organism-based; parameters: dose 3 mg/kg, route intraperitoneal; details: in vivo; method in brief: as §2
[25] = AUC (0 to t) in rhesus monkey at 1 mg/kg, iv; assay type: ADME, organism-based, Macaca mulatta; parameters: dose 1 mg/kg, route intravenous; details: plasma; method in brief: as §4
[26] = AUC (0 to t) in Sprague-Dawley rat at 2 mg/kg, iv; assay type: ADME, organism-based; parameters: dose 2 mg/kg, route intravenous; details: plasma; method in brief: as §5
[27] = Oral bioavailability in rhesus monkey at 1 mg/kg; assay type: ADME, organism-based, Macaca mulatta; details: in vivo; method in brief: as §4
[28] = Half life in Sprague-Dawley rat at 10 mg/kg, po; assay type: ADME, organism-based; parameters: dose 10 mg/kg, route oral; details: in vivo; method in brief: as §5
[29] = Oral bioavailability in Sprague-Dawley rat at 10 mg/kg; assay type: ADME, organism-based; details: in vivo; method in brief: as §5
[30] = Half life in Sprague-Dawley rat at 2 mg/kg, po; assay type: ADME, organism-based; parameters: dose 2 mg/kg, route oral; details: in vivo; method in brief: as §5
Rattus norvegicus [31] = experiment: Ex vivo receptor occupancy of mGluR5 receptor in Sprague-Dawley rat brain at 3 mg/kg, ip after 24 hrs; assay type: functional, organism-based; parameters: dose 3 mg/kg; method in brief: as §1
[32] = Volume of distribution in rhesus monkey at 1 mg/kg, iv; assay type: ADME, organism-based, Macaca mulatta; parameters: dose 1 mg/kg, route intravenous; details: in vivo; method in brief: as §4

Sequence of Metabotropic glutamate receptor 5 (Rattus norvegicus, UniProt P31424) (P31424 whole entry): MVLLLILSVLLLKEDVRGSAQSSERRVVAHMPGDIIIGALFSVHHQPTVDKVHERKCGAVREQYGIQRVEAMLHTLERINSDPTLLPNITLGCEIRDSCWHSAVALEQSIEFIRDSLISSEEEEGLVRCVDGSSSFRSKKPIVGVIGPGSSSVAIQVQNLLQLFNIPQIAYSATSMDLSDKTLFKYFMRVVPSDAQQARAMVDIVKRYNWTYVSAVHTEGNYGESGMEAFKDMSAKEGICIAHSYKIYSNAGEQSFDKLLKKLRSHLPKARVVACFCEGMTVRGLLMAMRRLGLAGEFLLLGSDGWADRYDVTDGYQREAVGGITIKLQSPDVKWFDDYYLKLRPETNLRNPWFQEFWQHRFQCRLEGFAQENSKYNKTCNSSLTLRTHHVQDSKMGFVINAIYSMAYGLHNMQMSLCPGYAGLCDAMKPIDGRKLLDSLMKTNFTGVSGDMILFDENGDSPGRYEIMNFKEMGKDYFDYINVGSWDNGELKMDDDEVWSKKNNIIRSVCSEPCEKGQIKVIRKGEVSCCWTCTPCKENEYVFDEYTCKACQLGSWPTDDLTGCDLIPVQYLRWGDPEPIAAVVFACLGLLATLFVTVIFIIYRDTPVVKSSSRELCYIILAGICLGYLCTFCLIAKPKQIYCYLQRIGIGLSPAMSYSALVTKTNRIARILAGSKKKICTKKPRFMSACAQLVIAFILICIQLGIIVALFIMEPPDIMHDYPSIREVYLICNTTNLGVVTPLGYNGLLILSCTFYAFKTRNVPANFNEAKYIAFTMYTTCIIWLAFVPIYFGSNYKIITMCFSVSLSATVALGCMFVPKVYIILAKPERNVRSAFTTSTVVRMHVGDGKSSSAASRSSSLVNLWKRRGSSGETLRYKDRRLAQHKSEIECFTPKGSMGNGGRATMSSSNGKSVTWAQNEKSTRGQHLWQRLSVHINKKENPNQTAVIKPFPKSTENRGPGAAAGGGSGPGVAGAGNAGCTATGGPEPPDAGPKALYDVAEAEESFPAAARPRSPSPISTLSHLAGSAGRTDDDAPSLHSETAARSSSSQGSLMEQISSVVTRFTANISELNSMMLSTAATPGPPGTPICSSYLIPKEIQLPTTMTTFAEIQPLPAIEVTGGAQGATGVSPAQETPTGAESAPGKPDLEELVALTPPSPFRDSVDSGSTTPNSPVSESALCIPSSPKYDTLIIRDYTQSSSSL
Sequence of Kappa-type opioid receptor (Homo sapiens) (P41145 whole entry): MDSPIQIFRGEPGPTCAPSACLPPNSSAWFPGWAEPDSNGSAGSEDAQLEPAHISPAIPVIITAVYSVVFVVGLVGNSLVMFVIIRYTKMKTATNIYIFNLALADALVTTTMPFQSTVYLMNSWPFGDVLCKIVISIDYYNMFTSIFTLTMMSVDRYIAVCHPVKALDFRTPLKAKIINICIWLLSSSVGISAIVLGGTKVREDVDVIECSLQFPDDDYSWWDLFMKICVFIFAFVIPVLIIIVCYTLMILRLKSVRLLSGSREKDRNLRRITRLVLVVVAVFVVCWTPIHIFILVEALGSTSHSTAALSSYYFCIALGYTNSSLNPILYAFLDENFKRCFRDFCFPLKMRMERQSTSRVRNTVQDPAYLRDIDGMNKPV

Structure (SMILES): CC(C)N1CCc2oc(-c3ccccn3)nc2C1
- inhibition [1]: 0%

Structure (SMILES): N#Cc1cc(F)cc(N2CCn3cc(-c4ccccn4)nc3C2)c1
- pIC50 [2]: 6.82

Structure (SMILES): N#Cc1cc(F)cc(N2CCc3nc(-c4ccccn4)[nH]c3C2)c1
- inhibition [1]: 34%

Structure (SMILES): N#Cc1cccc(N2CC3N=C(c4ccccn4)OC3C2)c1 (stereo not drawn)
- pIC50 [2]: 6.66

Structure (SMILES): Cc1nc2c(o1)CCN(c1ncccc1C#N)C2
- inhibition [1]: 7%

Structure (SMILES): c1ccc(N2CCc3oc(-c4ccccn4)nc3C2)cc1
- pIC50 [2]: 6.48

Structure (SMILES): N#Cc1cc(F)cc(N2CCc3nc(-c4ccccn4)sc3C2)c1
- inhibition [1]: 52%

Structure (SMILES): c1ccc(-c2nc3c(o2)CCN(C2CCNCC2)C3)nc1
- inhibition [1]: 0%

Structure (SMILES): N#Cc1cc(F)cc(N2CCn3nc(-c4ccccn4)nc3C2)c1
- pIC50 [2]: 6.46

Structure (SMILES): N#Cc1cccnc1N1CCc2oc(-c3ccccn3)nc2C1
- pIC50 [2]: 6.96

Structure (SMILES): COC(=O)N1CCc2oc(-c3ccccn3)nc2C1
- inhibition [1]: 11%

Structure (SMILES): N#Cc1cccnc1N1CCc2oc(-c3ccccc3)nc2C1
- pIC50 [2]: 5.92

The next lines start with results.

- inhibition [1]: 14%
Structure (SMILES): N#Cc1cccc(N2CCc3nc(-c4cccnc4)oc3C2)c1

- inhibition [1]: 79%
Structure (SMILES): N#Cc1cccnc1N1CCc2nc(-c3ccccc3)oc2C1

- inhibition [1]: 79%
Structure (SMILES): N#Cc1cccc(N2CCc3nc(C4CCCCC4)oc3C2)c1

- pIC50 [2]: 6.54
Structure (SMILES): N#Cc1cccc(N2CCc3nc(-c4ccccn4)oc3C2)c1

- inhibition [1]: 14%
Structure (SMILES): N#Cc1cccc(S(=O)(=O)N2CCc3nc(-c4ccccn4)oc3C2)c1

- inhibition [1]: 79%
Structure (SMILES): N#Cc1cccc(N2CCc3nc(C4CCCCN4)oc3C2)c1 (racemic)

- pIC50 [2]: 5.59
Structure (SMILES): N#Cc1cccc(C(=O)N2CCc3nc(-c4ccccn4)oc3C2)c1

- pKi [3]: 7.77
- concentration (Brain): 1290 nM
- pIC50 [2]: 7.55
Structure (SMILES): N#Cc1cc(F)cc(N2CCc3oc(-c4ccccn4)nc3C2)c1
- Activity (Rattus norvegicus [4]): 45%
- ED50 (Rattus norvegicus [5]): > 30 mg/kg

- pIC50 [2]: 7.27
Structure (SMILES): N#Cc1cc(F)cc(N2CCc3nc(-c4ccccn4)oc3C2)c1

- inhibition [1]: 0%
Structure (SMILES): c1ccc(-c2nc3c(o2)CCN(C2CCCCC2)C3)nc1

- inhibition [1]: 55%
Structure (SMILES): N#Cc1cccc(CN2CCc3nc(-c4ccccn4)oc3C2)c1

- pIC50 [2]: 6.19
Structure (SMILES): N#Cc1cccnc1N1CCc2nc(-c3ccccn3)oc2C1

- pKi [3]: 7.77
- Cmax (Rhesus monkey): 5080 nM
- Cmax [6]: 2730 nM
- Cmax [7]: 5250 nM
- clearance [9]: 46.5 mL/min/kg
- inhibition [10]: 77%
- half-life [12]: 40.2 min
- bioavailability [13]: 31%
- AUC(0-t) [14]: 3.36 µM·h
- AUC(0-t) [15]: 0.7 µM·h
- Drug uptake (Rattus norvegicus [16]): 1096 nM
- half-life [17]: 37.2 min
- Vd [18]: 2.38 L/kg
- Cmax [19]: 620 nM
- AUC(0-t) [20]: 0.28 µM·h
- clearance [21]: 16.3 mL/min/kg
- half-life [22]: 37.8 min
- Cmax [24]: 210 nM
- concentration (Plasma): 1430 nM
- pIC50 [2]: 7.80
- AUC(0-t) [25]: 3.06 µM·h
- AUC(0-t) [26]: 2.26 µM·h
- bioavailability [27]: 10%
- half-life [28]: 54.6 min
- bioavailability [29]: 30%
- half-life [30]: 46.2 min
- Vd [32]: 0.95 L/kg
Structure (SMILES): N#Cc1cc(F)cc(N2CCCc3oc(-c4ccccn4)nc3C2)c1
- Activity (Rattus norvegicus [4]): 82%
- ED50 (Rattus norvegicus [8]): 0.9 mg/kg
- Activity (Rattus norvegicus [11]): 85%
- Activity (Rattus norvegicus [23]): 55%
- Activity (Rattus norvegicus [31]): inactive

- inhibition [1]: 30%
Structure (SMILES): N#Cc1cccc(N2CCc3oc(-c4ccncc4)nc3C2)c1

- pIC50 [2]: 7.22
Structure (SMILES): N#Cc1cccc(N2CCc3oc(-c4ccccn4)nc3C2)c1

- inhibition [1]: 6%
Structure (SMILES): CC(C)c1nc2c(o1)CN(c1cccc(C#N)c1)CC2
